Where only a bound is given, the exact number is not on record here.

The target of the assay is T1, Arachidonate 12-lipoxygenase (Sus scrofa, UniProt P16469).
T1 sequence (P16469 whole entry): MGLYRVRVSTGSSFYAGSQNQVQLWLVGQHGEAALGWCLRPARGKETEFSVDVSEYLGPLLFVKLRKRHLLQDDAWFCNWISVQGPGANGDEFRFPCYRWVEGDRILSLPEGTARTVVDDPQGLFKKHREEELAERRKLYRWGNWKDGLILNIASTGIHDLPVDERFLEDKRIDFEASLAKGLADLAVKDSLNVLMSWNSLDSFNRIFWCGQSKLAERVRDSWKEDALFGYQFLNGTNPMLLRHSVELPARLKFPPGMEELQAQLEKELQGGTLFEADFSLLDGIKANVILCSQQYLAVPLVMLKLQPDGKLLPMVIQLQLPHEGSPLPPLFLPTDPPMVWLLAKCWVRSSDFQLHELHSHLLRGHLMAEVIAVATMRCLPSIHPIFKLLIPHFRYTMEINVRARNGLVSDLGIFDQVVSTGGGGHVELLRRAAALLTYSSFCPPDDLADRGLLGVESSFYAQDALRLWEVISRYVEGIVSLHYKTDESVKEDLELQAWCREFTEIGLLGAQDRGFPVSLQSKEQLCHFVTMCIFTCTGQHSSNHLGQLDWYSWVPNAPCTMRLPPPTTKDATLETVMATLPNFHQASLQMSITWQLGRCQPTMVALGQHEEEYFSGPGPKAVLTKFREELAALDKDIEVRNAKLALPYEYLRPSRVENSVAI
Put plainly: Inhibitory activity against conversion of [1-14C]arachidonic acid to 12-HPETE and its reduction product 12-HETE by porcine leukocyte type 12-lipoxygenase. The method in brief:
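Porcine leukocyte cytosol (75 μg/mL) in 100 mM HEPES, 2 mM CaCl2, 1 mM MgCl2, pH 8.0. Inhibitor added in DMSO and preincubated with enzyme 5 min at 37 °C. [1-14C]arachidonic acid then added (5 μM final) and reacted 15 min. Mixture acidified, products extracted and separated by TLC, and 12-HETE conversion measured by radioactivity scanning. Incubations run in triplicate; IC50 determined from concentration series.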
As a reminder, the IC50 is the point on the concentration scale where inhibition reaches its midpoint. As for `CCCCCCCCCCC#CCOCc1ccc(CC(=O)O)cc1`, the IC50 was 0.05 µM.

`CCCCCCCCCCC#CCOCc1cccc(CCC(=O)O)c1` yielded a 50% inhibitory concentration (IC50) of 0.32 µM. Compared with the last molecule, the IC50 is about 6.4-fold higher.

Molecule `CCCCCCCCCC/C=C\COCc1ccc(CCC(=O)O)cc1` gave an IC50 of 2.5 µM.

`CCCCCCCCCC/C=C/COCc1ccc(CCC(=O)O)cc1` displayed a 50% inhibitory concentration (IC50) of 0.04 µM.

Consider `CCCCCC#CCCOCc1cccc(CCC(=O)O)c1`, for which the IC50 was greater than 10 µM.

On to `CCCCCCCC#CCOCc1ccc(C(=O)O)cc1`, for which the half-maximal inhibitory concentration (IC50) was found to be 6 µM. This lies in the single-digit micromolar range.

`CCCCCCCCCCCCCOCc1ccc(CCC(=O)O)cc1` yielded a 50% inhibitory concentration (IC50) greater than 10 µM.

In the case of `O=C(O)CCc1ccc(COCC#CCCCCc2ccccc2)cc1`, inhibition was half-maximal at 5 µM (IC50). That is a single-digit micromolar value.

For `CCCCCCCCC#CCOCc1cccc(CCC(=O)O)c1`, the IC50 was 10 µM.

The molecule `CCCCCCCCCCCCCCC#CCOCc1ccc(CCC(=O)O)cc1` registered an IC50 greater than 10 µM.

In turn, `CCCCCCCCCCC#CCOCc1ccc(CCCC(=O)O)cc1` gave a half-maximal inhibitory concentration (IC50) greater than 10 µM.

For the molecule `CCCCCCC#CCOCc1cccc(CCC(=O)O)c1`, the IC50 was greater than 10 µM.

As to `CCCCCCCCC#CCSCc1cccc(CCC(=O)O)c1`, the half-inhibitory concentration (IC50) was greater than 10 µM.

For the molecule `CCCCCCCCCCCCCCC#CCOCc1ccc(C(=O)O)cc1`, the IC50 is greater than 10 µM.

`CCCCCCCCCCC#CCOCc1ccc(C(=O)O)cc1` returned a half-inhibitory concentration (IC50) of 0.06 µM.
